According to ChEMBL document CHEMBL4190227, “Syntheses, toxicities and anti-inflammation of H2S-donors based on non-steroidal anti-inflammatory drugs” (Eur J Med Chem, 2017):

Experiments:
[1] = species: Danio rerio; test: Toxicity in AB zebrafish embryo assessed as embryonic spontaneous movement frequencies per minute at 1 to 20 uM measured at 24 hrs post fertilization by stereoscopic dissecting light microscopic analysis (reference value: 15 /min); format: organism-based; conditions: in vivo
Outline: (§1)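 AB embryos exposed from 4 to 24 hpf to compound (0.5–20 μM) or DMF vehicle (1:1000); ten embryos per group chosen randomly; spontaneous movement recorded under stereoscopic dissecting microscope, frequency per min counted at 24 hpf; three independent experiments, mean ± SD.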

[2] = (§2) Cytotoxicity against mouse RAW264.7 cells assessed as cell viability at 10 to 100 uM treated for 24 hrs post LPS induction by MTT assay; format: cell-based; conditions: RAW264.7 cells, read-out: Activity
Outline: (§3)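 Macrophages in high-glucose DMEM + 10% heat-inactivated FBS, 2 mM glutamine, 37 °C, 5% CO2; exposed 24 h to 10, 50, 100 μM with or without LPS 1 μg/mL; MTT added 4 h, formazan dissolved in DMSO, A570, expressed as % of control; four independent experiments.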

[3] = Toxicity in AB zebrafish embryo assessed as percentage of embryos alive at 5 to 10 uM measured at 120 hrs post fertilization by dissecting light microscopic analysis relative to DMF; format: organism-based, Danio rerio; conditions: read-out: Activity
Outline: (§4)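 Wild-type AB zebrafish embryos, collected within 1 h of lights-on and washed in E3 medium, were exposed one embryo per well in 200 μL test solution, with plates sealed against evaporation. There were 100 embryos per group, split into three replicate groups. Mortality was recorded at 24–168 hpf. DMF vehicle (1:1000) served as control. Results are mean ± SD of three replicates.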

[4] = Drug degradation in phosphate buffer assessed as H2S release by measuring test compound half life at 40 uM measured every 5 mins in presence of TECP by UV-Vis spectrometry; format: physicochemical
Outline: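 Sulfide release at 37.5 °C: donor (40 mM THF stock) added to pH 7.4 phosphate buffer with 1.0 mM TECP; aliquots taken every 5 min into methylene blue cocktail (zinc acetate, N,N-dimethyl-1,4-phenylenediamine, FeCl3 in HCl), A670 read 15 min later; H2S from Na2S calibration curve; concentration vs time curve; four independent experiments.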

[5] = (§5) Cytotoxicity against mouse RAW264.7 cells assessed as cell viability at 10 to 100 uM treated for 24 hrs in absence of LPS by MTT assay; format: cell-based; conditions: RAW264.7 cells, read-out: Activity; outline: as §3
[6] = test system: RAW264.7; test: Antiinflammatory activity in mouse RAW264.7 cells assessed as increase in LPS-induced HO-1 expression incubated for 24 hrs post LPS induction by ELISA; format: functional, cell-based
Outline: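 LPS (1 μg/mL) for 4 h, then compound at 10, 50, 100 μM for 24 h; cells lysed in RIPA, spun 12,000×g 10 min, protein normalised by BCA to 0.1 mg/mL; target (TNF-α, HO-1, IL-10 or COX-2) quantified by sandwich ELISA kit with mouse-specific polyclonal antibodies; four independent experiments.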

[7] = Toxicity in AB zebrafish embryo assessed as percentage of embryos alive at 20 uM measured at 120 hrs post fertilization by dissecting light microscopic analysis relative to DMF; format: organism-based, Danio rerio; conditions: read-out: Activity; outline: as §4
[8] = test system: RAW264.7; test: as §2; format: cell-based; conditions: raw264.7, 24 h, 100 µM; outline: as §3
[9] = species: Danio rerio; test: Toxicity in AB zebrafish embryo assessed as embryonic spontaneous movement frequencies per minute at 5 uM measured at 24 hrs post fertilization by stereoscopic dissecting light microscopic analysis (reference value: 15.9 /min); format: organism-based; conditions: in vivo; outline: as §1
[10] = species: Danio rerio; test: Toxicity in AB zebrafish embryo assessed as reduction in embryonic spontaneous movement frequencies per minute up to 1 uM measured at 24 hrs post fertilization by stereoscopic dissecting light microscopic analysis; format: organism-based; conditions: in vivo; outline: as §1
[11] = species: Danio rerio; test: Toxicity in AB zebrafish embryo assessed as embryonic spontaneous movement frequencies per minute at 20 uM measured at 24 hrs post fertilization by stereoscopic dissecting light microscopic analysis (reference value: 15.9 /min); format: organism-based; conditions: in vivo; outline: as §1
[12] = species: Danio rerio; test: Toxicity in AB zebrafish embryo assessed as rate of embryo malformation at 0.5 to 20 uM measured at 96 hrs post fertilization by stereoscopic dissecting light microscopic analysis relative to DMF; format: organism-based; conditions: in vivo
Outline: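 AB embryos exposed from 4 hpf through 96 hpf to compound or DMF vehicle (1:1000); malformations scored at 96 hpf under stereoscopic dissecting microscope; 100 embryos per group in three replicates; three independent experiments, mean ± SD.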

[13] = test system: RAW264.7; test: as §5; format: cell-based; conditions: raw264.7, 24 h, 100 µM; outline: as §3
[14] = Drug degradation in phosphate buffer assessed as H2S release by measuring test compound half life at 40 uM measured every 5 mins in presence of L-cysteine by UV-Vis spectrometry; format: physicochemical
Outline: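 Sulfide release at 37.5 °C: donor (40 mM THF stock) added to pH 7.4 phosphate buffer with 1.0 mM L-cysteine; aliquots taken every 5 min into zinc acetate/N,N-dimethyl-1,4-phenylenediamine/FeCl3 in HCl, A670 read 15 min later; H2S quantified against Na2S standard curve (5–150 μM); release curve plotted vs time; four independent experiments.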

Compound	Activity [1] [min⁻¹]	viability at 24 h, up to 100 µM [2] [%]	survival at 120 h, up to 10 µM [3] [%]	half-life at 40 µM [4] [min]	viability at 24 h, up to 100 µM [5] [%]	Activity [6]	survival at 120 h, 20 µM [7] [%]	Activity [8]	Activity [9] [min⁻¹]	Activity [10]	Activity [11] [min⁻¹]	Activity [12] [%]	Activity [13]	half-life at 40 µM [14] [min]
CC(C)Cc1ccc(C(C)C(=O)Oc2ccc(C(N)=S)cc2)cc1 (stereo not given)	11	70 to 110	60	20.1	70 to 110	Dose-dependent effect	–	–	–	–	–	–	–	–
CC(=O)Nc1ccc(OC(=O)CCCCC2CCSS2)cc1 (stereo not given)	–	–	–	–	–	Dose-dependent effect	41	Non-Toxic	14.1	Non-Toxic	12.2	3	Non-Toxic	14.1
